{"source": "ChEMBL document CHEMBL1144876", "about": "“Benzodiazepines as potent and selective bradykinin B1 antagonists” (J Med Chem, 2003)", "key": {"[1]": {"assay": "Oral bioavailability in rat", "assay_type": "ADME, organism-based", "settings": "in vivo"}, "[2]": {"biological_target": "T1, B1 bradykinin receptor (Homo sapiens, UniProt P46663)", "T1 sequence (P46663 whole entry)": "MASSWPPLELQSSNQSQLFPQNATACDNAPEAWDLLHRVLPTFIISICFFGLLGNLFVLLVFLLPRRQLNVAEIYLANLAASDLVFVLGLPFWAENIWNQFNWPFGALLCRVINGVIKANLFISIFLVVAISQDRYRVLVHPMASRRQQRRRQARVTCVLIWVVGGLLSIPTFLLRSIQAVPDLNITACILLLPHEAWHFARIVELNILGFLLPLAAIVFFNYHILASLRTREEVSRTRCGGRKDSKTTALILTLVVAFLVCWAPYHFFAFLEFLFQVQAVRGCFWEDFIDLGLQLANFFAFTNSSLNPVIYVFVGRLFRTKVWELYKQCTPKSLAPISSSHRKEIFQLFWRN", "assay": "Inhibition of human bradykinin B1 receptor"}, "[3]": {"assay": "Half life after intravenous administration in rat", "assay_type": "ADME, organism-based", "settings": "in vivo"}, "[4]": {"biological_target": "T2, B1 bradykinin receptor (Rattus norvegicus, UniProt P97583)", "T2 sequence (P97583 whole entry)": "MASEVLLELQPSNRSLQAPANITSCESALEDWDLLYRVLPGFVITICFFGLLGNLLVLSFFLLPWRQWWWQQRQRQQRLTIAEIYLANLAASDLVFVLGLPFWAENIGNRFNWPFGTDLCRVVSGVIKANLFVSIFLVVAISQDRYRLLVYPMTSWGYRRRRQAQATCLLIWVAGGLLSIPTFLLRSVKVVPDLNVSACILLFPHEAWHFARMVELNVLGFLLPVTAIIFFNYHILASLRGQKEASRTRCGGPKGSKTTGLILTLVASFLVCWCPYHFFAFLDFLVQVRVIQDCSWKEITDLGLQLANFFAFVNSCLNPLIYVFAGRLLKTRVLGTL", "assay": "Compound was tested for inhibition against rat Bradykinin receptor B1 using FLIPR assay"}, "[5]": {"biological_target": "T2, B1 bradykinin receptor", "assay": "Compound was tested for inhibition against rat Bradykinin receptor B1", "summary_of_the_method": "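Radioligand binding using the appropriate radioligand on CHO cells stably expressing rat bradykinin B1 receptor; Ki (nM) determined radiometrically; interassay variability about 10%.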"}, "[6]": {"biological_target": "T1, B1 bradykinin receptor", "assay": "Compound was tested for inhibition against human bradykinin B1 receptor using FLIPR assay"}}, "data": [{"smiles": "CCCN1C(=O)[C@H](NC(=O)Nc2ccc(N3CCC(N4CCCCC4)CC3)cc2)N=C(CCc2ccccc2)c2ccccc21", "values": [{"measurement": "bioavailability", "setting": "[1]", "value": 4.9, "unit": "%"}, {"measurement": "Ki", "setting": "[2]", "value": 1.37, "unit": "nM"}, {"measurement": "half-life", "setting": "[3]", "value": 144, "unit": "min"}, {"measurement": "IC50", "setting": "[4]", "value": 7.25, "unit": "nM"}, {"measurement": "Ki", "setting": "[5]", "value": 1.97, "unit": "nM"}, {"measurement": "IC50", "setting": "[6]", "value": 4.83, "unit": "nM"}]}, {"smiles": "CCCN1C(=O)C(NC(=O)Nc2ccc(N3CCN(c4ccccn4)CC3)cc2)N=C(C2CCCCC2)c2ccccc21", "note": "(configuration not stated)", "values": [{"measurement": "Ki", "setting": "[2]", "value": 97.5, "unit": "nM"}]}, {"smiles": "CCCN1C(=O)C(NC(=O)Nc2ccc(N3CCCCC3)cc2)N=C(C2CCCCC2)c2ccccc21", "note": "(configuration not stated)", "values": [{"measurement": "Ki", "setting": "[2]", "value": "> 10000", "unit": "nM"}]}, {"smiles": "CCCN1C(=O)C(NC(=O)Nc2ccc(N3CCN(c4ccccc4)CC3)cc2)N=C(C2CCCCC2)c2ccccc21", "note": "(configuration not stated)", "values": [{"measurement": "Ki", "setting": "[2]", "value": "> 10000", "unit": "nM"}]}, {"smiles": "CCCN1C(=O)[C@H](NC(=O)Nc2ccc(N3CCC(N4CCCCC4)CC3)cc2)N=C(c2ccc(C)cc2)c2ccccc21", "values": [{"measurement": "bioavailability", "setting": "[1]", "value": 32, "unit": "%"}, {"measurement": "Ki", "setting": "[2]", "value": 13.4, "unit": "nM"}, {"measurement": "half-life", "setting": "[3]", "value": 258, "unit": "min"}, {"measurement": "IC50", "setting": "[4]", "value": 27, "unit": "nM"}, {"measurement": "Ki", "setting": "[5]", "value": 17, "unit": "nM"}, {"measurement": "IC50", "setting": "[6]", "value": 64.5, "unit": "nM"}]}, {"smiles": "CCCN1C(=O)C(NC(=O)Nc2ccc(N3CCN(c4cccnc4)CC3)cc2)N=C(C2CCCCC2)c2ccccc21", "note": "(configuration not stated)", "values": [{"measurement": "Ki", "setting": "[2]", "value": 85, "unit": "nM"}]}, {"smiles": "CCCN1C(=O)[C@H](NC(=O)Nc2ccc(N3CCN(c4ccncc4)CC3)cc2)N=C(CCc2ccccc2)c2ccccc21", "values": [{"measurement": "bioavailability", "setting": "[1]", "value": 3.4, "unit": "%"}, {"measurement": "half-life", "setting": "[3]", "value": 162, "unit": "min"}, {"measurement": "IC50", "setting": "[4]", "value": 2.8, "unit": "nM"}, {"measurement": "Ki", "setting": "[5]", "value": 0.92, "unit": "nM"}]}, {"smiles": "CCCN1C(=O)C(NC(=O)Nc2ccc(N3CCC(N(C)C)CC3)cc2)N=C(C2CCCCC2)c2ccccc21", "note": "(configuration not stated)", "values": [{"measurement": "Ki", "setting": "[2]", "value": 28, "unit": "nM"}, {"measurement": "IC50", "setting": "[6]", "value": 164, "unit": "nM"}]}, {"smiles": "CCCN1C(=O)C(NC(=O)Nc2ccc(N3CCC(c4ccncc4)CC3)cc2)N=C(CCc2ccccc2)c2ccccc21", "note": "(configuration not stated)", "values": [{"measurement": "Ki", "setting": "[2]", "value": 55, "unit": "nM"}]}, {"smiles": "CCCN1C(=O)[C@H](NC(=O)Nc2ccc(N3CCN(c4ccncc4)CC3)cc2)N=C(C2CCCCC2)c2ccccc21", "values": [{"measurement": "bioavailability", "setting": "[1]", "value": 2.5, "unit": "%"}, {"measurement": "Ki", "setting": "[2]", "value": 1.33, "unit": "nM"}, {"measurement": "half-life", "setting": "[3]", "value": 138, "unit": "min"}, {"measurement": "IC50", "setting": "[4]", "value": 24.2, "unit": "nM"}, {"measurement": "IC50", "setting": "[6]", "value": 8, "unit": "nM"}]}, {"smiles": "O=C(CCCN1C(=O)CN=C(C2CCCCC2)c2ccccc21)Nc1ccc(N2CCC(N3CCCCC3)CC2)cc1", "values": [{"measurement": "Ki", "setting": "[2]", "value": 141, "unit": "nM"}]}, {"smiles": "CCCN1C(=O)[C@H](NC(=O)Nc2ccc(N3CCC(N4CCCCC4)CC3)cc2)N=C(C2CCCCC2)c2ccccc21", "values": [{"measurement": "bioavailability", "setting": "[1]", "value": 10, "unit": "%"}, {"measurement": "Ki", "setting": "[2]", "value": 5.73, "unit": "nM"}, {"measurement": "half-life", "setting": "[3]", "value": 192, "unit": "min"}, {"measurement": "IC50", "setting": "[4]", "value": 59, "unit": "nM"}, {"measurement": "Ki", "setting": "[5]", "value": 18.3, "unit": "nM"}, {"measurement": "IC50", "setting": "[6]", "value": 24.7, "unit": "nM"}]}, {"smiles": "CCCN1C(=O)[C@@H](NC(=O)Nc2ccc(N3CCC(N4CCCCC4)CC3)cc2)N=C(C2CCCCC2)c2ccccc21", "values": [{"measurement": "Ki", "setting": "[2]", "value": 1020, "unit": "nM"}, {"measurement": "IC50", "setting": "[6]", "value": 2200, "unit": "nM"}]}]}
